Compound activity: PubChem BioAssay, Johns Hopkins Ion Channel Center
Shown are actives, neighbours in structure and some others; about 3.7% of the full set was active somewhere.
hERG rescue: compounds protecting human hERG from proarrhythmic drug block. Q12809. CHO-hERG, FluxOR thallium flux, dofetilide IC70 present. activation (rescue from dofetilide block), less the hit threshold, % at 10 µM. actives 0.51% (n = 310,000). AID 1511;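 active = activation above the mean of controls blocked by dofetilide plus 5 SD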;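 note: thallium influx through hERG after potassium depolarization seen as dye fluorescence rise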
Kir21 inh: inhibitors of mouse Kir2.1 inward-rectifier potassium channel; P35561; HEK293-Kir2.1, FluxOR thallium flux fluorescence; active compounds read low; B-score at 10 µM; actives 0.85% (n = 310,000); AID 1672;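 active = fluorescence ratio B-score at or below minus 3 SD of library scores, with starting-brightness B-score within 2 SD, cut at about -4.2 in these data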;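 note: channel flux triggered by added potassium and thallium sulfate stimulus; B-score of peak minus minimum fluorescence over baseline after thallium stimulus; more negative B-score means stronger Kir2.1 block with less thallium influx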
KCNQ1 pot: human KCNQ1 channel potentiation or activation; CHO-K1 KCNQ1, thallium flux FluxOR fluorescence; active compounds read high; P51787; B-score at 10 µM; actives 0.35% (n = 310,000); AID 2648;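 active = fluorescence ratio B-score, a plate-corrected score, at least three library SD, with initial intensity B-score within 5 SD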
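System: Stable KCNQ1 CHO-K1 line | Incubation: 90 min dye loading and 20 min compound exposure, both at room temperature | Measure: Ratio B score | Medium: Assay buffer for compound exposure, DMSO matched across wells | Compound dosing: Single-concentration screen | Probe or stimulus: K+/Tl+ depolarizing stimulus | Measured by: Kinetic FluxOR fluorescence, 10 s baseline plus 110 s post-stimulus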
KCNK3 block: human KCNK3 channel inhibition, primary screen; O14649; CHO-KCNK3 thallium flux, FluxOR fluorescence; active compounds read low; B-score at 10 µM; actives 0.84% (n = 340,000); AID 602410;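 active = B-score under library mean minus 4 SD, starting fluorescence ratio at most library mean plus 5 SD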;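 note: more negative B-score means stronger inhibition of thallium flux through KCNK3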
Target sequence (O14649 whole entry, looked up): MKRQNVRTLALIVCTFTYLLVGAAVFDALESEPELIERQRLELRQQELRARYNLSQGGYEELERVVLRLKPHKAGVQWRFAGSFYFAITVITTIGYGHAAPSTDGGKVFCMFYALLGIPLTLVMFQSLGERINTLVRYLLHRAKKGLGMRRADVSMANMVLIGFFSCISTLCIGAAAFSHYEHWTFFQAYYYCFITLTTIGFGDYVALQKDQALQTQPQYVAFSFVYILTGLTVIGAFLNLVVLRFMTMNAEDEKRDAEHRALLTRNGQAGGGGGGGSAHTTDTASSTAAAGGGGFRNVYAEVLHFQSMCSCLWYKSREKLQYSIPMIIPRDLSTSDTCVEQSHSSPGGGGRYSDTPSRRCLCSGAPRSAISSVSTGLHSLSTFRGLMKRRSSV
KCNK9 inh: inhibitors of human KCNK9 two-pore domain potassium channel | Q9NPC2 | HEK293 KCNK9, FluxOR thallium flux fluorescence; active compounds read low | actives 1.2% (n = 310,000) | AID 488922 | B-score at 10 µM;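 active = ratio B-score over 3 SD below the library mean, with starting fluorescence within 5 SD of its mean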;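 note: negative B-score means less thallium flux so channel inhibition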
KCNQ1 block: inhibitors of human KCNQ1 potassium channel; P51787; CHO-K1 KCNQ1, FluxOR thallium flux fluorescence; active compounds read high; B-score at 10 µM; actives 1.3% (n = 310,000); AID 2642;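 active = compounds whose thallium flux B-score, printed positive for inhibition, exceeds three library SD while starting fluorescence stays within three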;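 note: channel opened by potassium depolarization with thallium stimulus after 20 min compound exposure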
* marks the source's active call; other numbers are inactive results.

Screening N#C/C(=N\Nc1cccc(F)c1)C(=O)C1CC1 returned hERG rescue -10, Kir21 inh -2, KCNQ1 pot inactive, KCNK3 block inactive, KCNK9 inh inactive and KCNQ1 block 6*.
`C=CCn1c(SCC(O)Cn2c3ccccc3c3ccccc32)nnc1-c1ccco1` (configuration not stated) gave hERG rescue -9, Kir21 inh 0.01, KCNQ1 pot inactive, KCNK3 block inactive, KCNK9 inh -7.2* and KCNQ1 block inactive.
`COc1ccc(NC(=S)N2CCN(C(=O)C3CCCO3)CC2)cc1` (configuration not stated) gave hERG rescue 0, Kir21 inh -0.88, KCNQ1 pot inactive, KCNK3 block inactive, KCNK9 inh inactive and KCNQ1 block inactive.
For CN1C(=O)/C(=C\c2ccc(N(C)C)cc2)OC1=S the results were hERG rescue -17, Kir21 inh -0.96, KCNQ1 pot inactive, KCNK3 block inactive, KCNK9 inh inactive and KCNQ1 block 11*.
OC(c1ccccc1)(c1ccccc1)c1ccn[nH]1 was read as hERG rescue -2, Kir21 inh 0.17, KCNQ1 pot inactive, KCNK3 block inactive, KCNK9 inh inactive and KCNQ1 block inactive.
`CCc1cc(=O)oc2cc(C)cc(OCC(=O)NCCCN3CCOCC3)c12` gave hERG rescue -5, Kir21 inh 1.7, KCNQ1 pot inactive, KCNK3 block inactive, KCNK9 inh inactive and KCNQ1 block inactive.
CCCC(=O)Nc1c2c(nc3ccccc13)N(c1ccccc1)CC2 was read as hERG rescue -3, Kir21 inh 0.23, KCNQ1 pot inactive, KCNK3 block -9.3*, KCNK9 inh inactive and KCNQ1 block inactive.
For CCOc1ccccc1CNS(=O)(=O)c1ccc2[nH]c(=O)sc2c1 the results were hERG rescue -7, Kir21 inh -5.2*, KCNQ1 pot inactive, KCNK3 block inactive, KCNK9 inh inactive and KCNQ1 block inactive.
`O=C(CCNS(=O)(=O)c1ccc(Cl)cc1)N1CCCCCC1` gave hERG rescue -12, Kir21 inh -0.12, KCNQ1 pot inactive, KCNK3 block inactive, KCNK9 inh inactive and KCNQ1 block inactive.
COc1ccc(S(=O)(=O)n2nc(-c3cc(OC)c(OC)c(OC)c3)cc2N)cc1OC was read as KCNK3 block inactive.
For O=C(NC(=S)Nc1ccccc1N1CCOCC1)c1sc2ccccc2c1Cl the results were hERG rescue -7, Kir21 inh 1.2, KCNQ1 pot 13*, KCNK3 block inactive, KCNK9 inh inactive and KCNQ1 block inactive.
Screening N=C1S/C(=C\c2ccc(-c3cccc(Cl)c3)o2)C(=O)N1c1nccs1 returned hERG rescue 26*, Kir21 inh 1.9, KCNQ1 pot inactive, KCNK3 block inactive, KCNK9 inh inactive and KCNQ1 block inactive.
For CCc1cc2c3c(c1)C1(C(=O)N3C(C)(C)C=C2C)C(C#N)=C(N)Oc2[nH]c(=O)[nH]c(=O)c21 (configuration not stated) the results were hERG rescue -6, Kir21 inh -0.28, KCNQ1 pot inactive, KCNK3 block inactive, KCNK9 inh inactive and KCNQ1 block inactive.
`COc1ccc(-c2nn(-c3ccccc3)cc2/C=N/NC(=O)c2ccc(Br)o2)cc1` gave hERG rescue -14, Kir21 inh 0.07, KCNQ1 pot inactive, KCNK3 block -9.6*, KCNK9 inh -6.7* and KCNQ1 block 11*.
`CC1(C)NC(=O)N(CCOCCOc2ccccc2-c2ccccc2)C1=O` gave hERG rescue -10, Kir21 inh -5.4*, KCNQ1 pot inactive, KCNK3 block inactive, KCNK9 inh inactive and KCNQ1 block inactive.
`COC(=O)C1=NN(C(=O)c2ccc(C)cc2)C(O)(c2ccc(Cl)cc2)C1` (configuration not stated) gave hERG rescue 50*, Kir21 inh -0.43, KCNQ1 pot 37*, KCNK9 inh inactive and KCNQ1 block inactive.
`CCOC(=O)CN1C(=O)N[C@@H](c2cccc(F)c2)C(C(=O)OC)=C1C` gave hERG rescue -7, Kir21 inh -6.1*, KCNQ1 pot inactive, KCNK3 block inactive, KCNK9 inh inactive and KCNQ1 block inactive.
`O=[N+]([O-])c1ccc(/C([O-])=C(/C(=S)NCc2ccco2)[n+]2ccccc2)cc1` gave hERG rescue -8, Kir21 inh 0.02, KCNQ1 pot 8*, KCNK3 block inactive, KCNK9 inh inactive and KCNQ1 block inactive.
